Results published in PMC4102938 (British Journal of Cancer, 2014).
One block for each compound: values may come before it.

How the values were obtained:
[1] = test system: six NSCLC cell lines (A549, H460, H1975, PC14, H1299, and H23); experiment: Cell cycle analysis by propidium iodide flow cytometry, six lines; format: cell-based, human; conditions: range over six NSCLC cell lines, 1 μM, 24 h
Method in brief: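 A549, H460, H1975, PC14, H1299 and H23 were seeded at 50% confluency, left overnight, then exposed for 24 h to test compound (1 μM) or diluent control. DNA content was stained with propidium iodide, and cell-cycle phase distribution was determined by flow cytometry.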

[2] = Body weight of treated mice; format: in vivo; conditions: NOD/SCID mice, oral 10 mg kg^−1 thrice weekly for 4 weeks
CRM1 [3] = experiment: Quantitative RT-PCR of CRM1 mRNA in treated cells; format: cell-based, human; conditions: H1975, KPT-330 10–1000 nM, 24 h
Method in brief: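 H1975 cells were exposed for 24 h to test compound at 0, 10, 100 or 1000 nM. CRM1 mRNA was quantified by quantitative RT–PCR; experiments were done in triplicate and reported as mean±s.d.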

11 NSCLC cell lines = experiment: MTT proliferation assay, 72 h, whole panel; format: cell-based; conditions: Homo sapiens, read-out: calculated IC50 values, range
Method in brief: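 Eleven NSCLC lines (STR-verified) were grown in RPMI 1640 with 10% FBS and penicillin/streptomycin at 37 °C, 5% CO2. Cells were plated at 3 × 10^3 per well and exposed for 72 h to test compound at 0, 0.1, 1, 10, 100 or 1000 nM. Viability was read by MTT absorbance at 570 nm, and IC50 was taken from fitted dose-response curves.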

[4] = test system: PC14 cells, scramble vector control; experiment: MTT growth assay, transient scramble control; format: cell-based; conditions: Homo sapiens, PC-14
[5] = test system: H1975 cells stably carrying shp73; experiment: MTT growth assay, p73-knockdown cells; format: cell-based; conditions: Homo sapiens, NCI-H1975, 72 h
Method in brief: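 H1975 cells stably carrying a p73-targeting or scrambled shRNA were used, made by pLKO.1 lentiviral infection with polybrene for 16 h and puromycin selection for 3 days beginning 2 days after infection. Cells were cultured 3 days with test compound at 0, 1, 3, 10, 30, 100, 320 or 1000 nM. Growth was measured by MTT and IC50 derived. Data are three experiments in triplicate, mean±s.d.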

H1975 NSCLC xenografts [6] = experiment: Immunohistochemistry of xenograft tumours; format: in vivo, NOD/SCID mice; conditions: end of treatment, 10 mg kg^−1 thrice weekly × 4 weeks
Method in brief: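 At the end of the 28-day oral dosing, H1975 xenograft tumours were formalin-fixed, paraffin-embedded and cut at 5.0 μm. Peroxidase was quenched with 3% H2O2, sections blocked 1 h at room temperature in PBS with 3% normal serum, then probed overnight at 4 °C for Ki-67 or TUNEL. Detection used biotinylated secondary (1:200) plus avidin–biotin peroxidase. Three random ×200 fields were scored, counting 100 cells in triplicate; positives are given as % of total cells.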

H1975 NSCLC xenografts [7] = experiment: H1975 NSCLC xenograft tumour growth; format: in vivo; conditions: NOD/SCID mice, oral 10 mg kg^−1 thrice weekly for 4 weeks
Method in brief: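 Seven-week-old male NOD/SCID mice were injected subcutaneously in both flanks with H1975 cells (1.0 × 10^7) in matrigel. Mice were randomised into two groups of five and dosed orally three times weekly for 4 weeks with vehicle (0.6% w/v aqueous Pluronic F-68) or test compound (10 mg kg−1), with Nutri-Cal given during therapy. Calipers were used three times weekly; volume = width² × length/2. Tumour weights were taken after 28 days.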

[8] = Peripheral blood analysis after 28-day treatment; format: in vivo, NOD/SCID mice
Method in brief: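 H1975-xenografted male NOD/SCID mice (five per group) were given vehicle (0.6% w/v aqueous Pluronic F-68) or test compound orally, 10 mg kg−1 three times weekly for 4 weeks. After the 28-day treatment, peripheral blood was analysed for white cells, neutrophils, platelets and haematocrit, and serum for albumin, alkaline phosphatase, ALT and creatinine.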

[9] = test system: H1975 cells stably carrying scramble vector; experiment: MTT growth assay, scrambled shRNA control cells; format: cell-based, human
Method in brief: (§1)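 H1975 cells stably carrying a CRM1-targeting or scrambled shRNA were used, made by pLKO.1 lentiviral infection with polybrene for 16 h and puromycin selection for 3 days starting 2 days post-infection. Cells were cultured 72 h across a cisplatin series up to 10 μg ml−1. Growth was measured by MTT and IC50 derived. Data are three experiments in triplicate, mean±s.d.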

CRM1 [10] = experiment: Immunoblot of CRM1 protein in treated cells; format: cell-based, human; conditions: H1975 cell lysate, KPT-330 10–1000 nM, 24 h
Method in brief: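 H1975 cells were treated 24 h with test compound at 0, 10, 100 or 1000 nM. Whole-cell lysates were prepared with a mammalian lysis reagent, protein was measured by BCA, and samples were run on SDS-PAGE and blotted to PVDF. Membranes were blocked 1 h in TBS/5% milk/0.5% Tween 20, incubated with primary antibody overnight at 4 °C, then HRP secondary for 1 h at room temperature. Detection was by chemiluminescence, with β-actin as reference and densitometry of bands.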

PC14 cells, shp73 = experiment: MTT growth assay, transient p73 silencing; format: cell-based; conditions: Homo sapiens, PC-14
six NSCLC cell lines = experiment: Apoptosis, annexin V/propidium iodide flow cytometry, six lines; format: cell-based, human; conditions: range over six NSCLC cell lines, 24 h
Method in brief: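 Cells seeded at 50% confluency, incubated overnight, then given fresh medium with diluent control or test compound (1, 10, 100, 1000 nM) for 24 h. Cells were PBS-washed, trypsinized, resuspended in annexin-binding buffer at 1 × 10^6 cells per ml, and stained with annexin V plus propidium iodide. Analysed by flow cytometry; read-out is the percent annexin V/PI co-positive cells.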

CRM1 [11] = conditions: 24 h of incubation; ref Sun et al (2013); cited from earlier work
[12] = test system: H1975 cells stably containing shCRM1; experiment: MTT growth assay, CRM1-knockdown cells; format: cell-based, human; conditions: H1975 shCRM1, cisplatin 72 h
Method in brief: as §1

IC50 [5]: > 1000 nM | Neut ([8]; NOD/SCID mice, 10 mg kg^−1 thrice weekly × 4 weeks, mean±s.d., range 0.15–7.9): 1.26±0.5 × 1000 per μl | CREAT ([8]; NOD/SCID mice, 10 mg kg^−1 thrice weekly × 4 weeks, mean±s.d., range 0.2–0.9): 0.062 ± 0.01 mg/dL | WBC ([8]; NOD/SCID mice, 10 mg kg^−1 thrice weekly × 4 weeks, mean±s.d., range 2.9–20.9): 4.0±0.3 × 1000 per μl | Alb ([8]; NOD/SCID mice, 10 mg kg^−1 thrice weekly × 4 weeks, mean±s.d., range 25–30): 36.5 ± 0.6 g/L | HCT ([8]; NOD/SCID mice, 10 mg kg^−1 thrice weekly × 4 weeks, mean±s.d., range 34–53): 46.2±7.5% | ALP ([8]; NOD/SCID mice, 10 mg kg^−1 thrice weekly × 4 weeks, mean±s.d., range 35–96): 96±18 U l^−1 | PLT ([8]; NOD/SCID mice, 10 mg kg^−1 thrice weekly × 4 weeks, mean±s.d., range 685–1436): 786±180 × 1000 per μl | IC50 ([9]; Homo sapiens, NCI-H1975, 72 h): 98 nM
Structure (SMILES): O=C(/C=C\n1cnc(-c2cc(C(F)(F)F)cc(C(F)(F)F)c2)n1)NNc1cnccn1 [KPT-330]
G1 cell cycle, range [1]: 56–82% | G2/M phase, range [1]: 2–20% | S phase, range [1]: 8–20% | effect on body weight compared with the vehicle group [2]: did not have a significant effect | mean relative body weight compared with mean starting weight [2]: 105% | CRM1 mRNA levels (CRM1 [3]): no significant change | IC50 (11 NSCLC cell lines): 25 to 995 nM | IC50 [4]: 197 nM | Ki-67-positive cells in tumour tissue (H1975 NSCLC xenografts [6]): decreased | percent of TUNEL-positive cells in tumour tissue (H1975 NSCLC xenografts [6]): increased | tumour growth compared with vehicle-treated controls (H1975 NSCLC xenografts [7]): mark inhibition | ALT ([8]; NOD/SCID mice, 10 mg kg^−1 thrice weekly × 4 weeks, mean±s.d., range 17–77): 46.2±10.2 U l^−1 | total white blood cells, neutrophils, platelet counts, haematocrit, serum albumin, alkaline phosphatase, ALT and creatinine compared with vehicle group ([8]; peripheral blood after the 28-day treatment): no significant alterations | protein levels of CRM1 (western blot) (CRM1 [10]): dose-dependent decrease | IC50 (PC14 cells, shp73): 318 nM | range of apoptosis induced (annexin V/propidium iodide co-positive cells) (six NSCLC cell lines): 22–54%

Structure (SMILES): CCC(=C/[C@H](C)C/C=C/C(C)=C/[C@@H](C)C(=O)[C@@H](C)[C@H](O)[C@@H](C)C/C(C)=C/C(=O)O)/C=C/[C@@H]1OC(=O)C=C[C@@H]1C [LMB, Leptomycin B]
reversibility of binding to CRM1 (CRM1 [11]): not reversible

Structure (SMILES): N.N.[Cl][Pt][Cl] [cisplatin, reference compound]
IC50 [12]: 1.62 µg/mL | IC50 ([9]; H1975 scramble, cisplatin 72 h, MTT): 8.1 µg/mL
